Each structure is given as a SMILES string.

Series [1] can be described thus: Thiol reactivity of compound at 100 uM measured by DTNB assay. It counts as physicochemical.
Series [2] can be described thus: Thiol reactivity of compound measured by TNB2- assay. It counts as physicochemical. The essentials: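 Reactivity toward the thiol surrogate TNB2– in a nonproteinaceous setting without TCEP. Reversibility tested by adding TCEP and checking that absorbance was restored.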
Series [3] deals with UDP-N-acetylglucosamine 1-carboxyvinyltransferase (Escherichia coli K-12) (UniProt P0A749). The series is described as follows: Inhibition of recombinant Escherichia coli MurA assessed as residual activity at 500 uM using UDP-N-acetylglucosamine as substrate preincubated for 30 mins in presence of 1 mM DTT followed by substrate addition and measured by malachite green based colorimetric assay relative to control.
Sequence of UDP-N-acetylglucosamine 1-carboxyvinyltransferase (Escherichia coli K-12) (P0A749 whole entry): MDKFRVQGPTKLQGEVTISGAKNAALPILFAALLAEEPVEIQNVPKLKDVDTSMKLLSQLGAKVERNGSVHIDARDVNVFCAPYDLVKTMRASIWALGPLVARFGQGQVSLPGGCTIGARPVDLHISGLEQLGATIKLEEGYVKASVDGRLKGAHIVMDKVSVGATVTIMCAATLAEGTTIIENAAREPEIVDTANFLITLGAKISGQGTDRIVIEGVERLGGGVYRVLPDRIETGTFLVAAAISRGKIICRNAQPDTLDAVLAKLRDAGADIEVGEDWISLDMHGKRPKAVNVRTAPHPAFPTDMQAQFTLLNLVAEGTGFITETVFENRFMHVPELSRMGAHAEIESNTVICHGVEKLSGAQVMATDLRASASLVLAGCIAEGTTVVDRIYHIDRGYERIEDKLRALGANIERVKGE

Series [4] in a line: Redox activity of compound assessed as redox index at 100 uM in presence of 100 uM TCEP measured by H2DCFDA assay. It counts as physicochemical. The essentials: (§1)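 Reactive oxygen species, with or without the reducing agent TCEP, detected with the fluorescent probe H2DCFDA. Compound spectral interference (autofluorescence) checked under the assay conditions.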
A short description of series [5]: Redox activity of compound assessed as redox index at 100 uM measured by HRP-PR assay. In kind it is physicochemical. The essentials: (§2)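 H2O2 from redox cycling, with or without DTT, detected with horseradish peroxidase-phenol red (HRP-PR).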
In series [6] the test system is Mycobacterium tuberculosis. The series is described as follows: Inhibition of Mycobacterium tuberculosis MetAP1a assessed as residual activity at 625 uM using L-methionine 7-amido-4-methylcoumarin as fluorogenic substrate and measured by fluorescence based assay. The essentials: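 Kinetic fluorescence assay in which the enzyme hydrolyses L-methionine 7-amido-4-methylcoumarin to fluorescent 7-amino-4-methylcoumarin. Compounds were tested at 500–625 μM, and activity was called at <50% residual activity. Spectral interference was checked by measuring absorbance at the excitation and emission wavelengths and compound autofluorescence.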

Series [7] can be described thus: Redox activity of compound assessed as redox index at 100 uM in presence of 1 mM DTT measured by HRP-PR assay. In kind it is physicochemical. The essentials:
as §2

For series [8], the target named is D-alanine--D-alanine ligase B (Escherichia coli K-12) (UniProt P07862). The series is described as follows: Inhibition of recombinant Escherichia coli DdlB assessed as residual activity at 500 uM using D-alanine as substrate incubated for 20 mins and measured by malachite green based colorimetric assay relative to control. The essentials: (§3)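 Screened at 500–625 μM with malachite green colorimetric read-out. Activity threshold was <50% residual activity.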

Series [9] addresses UDP-N-acetylglucosamine 1-carboxyvinyltransferase (Escherichia coli K-12) (UniProt P0A749). The experiment in a line: Inhibition of recombinant Escherichia coli MurA assessed as residual activity at 500 uM using UDP-N-acetylglucosamine as substrate preincubated for 30 mins followed by substrate addition and measured by malachite green based colorimetric assay relative to control. The essentials:
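E. coli MurA at 500–625 μM with 30 min preincubation before substrate addition. Malachite green colorimetric read-out. Activity threshold was <50% residual activity.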

Series [10] can be described thus: Redox activity of compound assessed as redox index at 100 uM measured by H2DCFDA assay. It counts as physicochemical. The method in brief:
as §1

Series [11] is described as follows: Redox activity of compound assessed as redox index at 10 uM measured by resazurin assay. It counts as physicochemical. The method in brief: (§4)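 Free radicals formed by redox cycling with DTT detected with resazurin by fluorimetric read-out. Spectral interference checked.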
Background: Resazurin is reduced to fluorescent resorufin, in cell work by metabolically active cells.

For series [12], the target named is UDP-N-acetylglucosamine 1-carboxyvinyltransferase (Escherichia coli K-12) (UniProt P0A749). The experiment in a line: Inhibition of recombinant Escherichia coli MurA assessed as residual activity at 500 uM using UDP-N-acetylglucosamine as substrate and measured by malachite green based colorimetric assay relative to control. The essentials: as §3
The target of series [13] is Replicase polyprotein 1ab (Severe acute respiratory syndrome coronavirus 2) (UniProt P0DTD1). The experiment in a line: Inhibition of recombinant SARS-CoV-2 3CLpro expressed in Escherichia coli NiCo21(DE3) assessed as residual activity at 500 uM using DABCYL-KTSAVLQSGFRKME-EDANS as substrate preincubated for 30 mins followed by substrate addition and measured by FRET assay relative to control. The essentials:
(§5)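 Kinetic fluorescence read-out of cleavage of a FRET substrate carrying a DABCYL–EDANS pair. Compounds were tested at 500–625 μM, and <50% residual activity was taken as the activity threshold. To exclude false positives, absorbance at the excitation and emission wavelengths and autofluorescence of the compounds were measured.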

Series [14] is described as follows: Redox activity of compound assessed as redox index at 1 uM measured by resazurin assay. In kind it is physicochemical. The essentials: as §4
The target in series [15] is Replicase polyprotein 1ab (Severe acute respiratory syndrome coronavirus 2) (UniProt P0DTD1). The experiment in a line: Inhibition of recombinant SARS-CoV-2 3CLpro expressed in Escherichia coli NiCo21(DE3) assessed as residual activity at 500 uM using DABCYL-KTSAVLQSGFRKME-EDANS as substrate preincubated for 30 mins in presence of 1mM DTT followed by substrate addition and measured by FRET assay relative to control. The essentials: as §5

The nature of series [16]: Aqueous stability of the compound at pH 7.4 measured after 60 mins by spectrophotometric analysis. It counts as physicochemical. The conditions noted are these: buffer, pH 7.4, 1 h. The method in brief:
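Followed by spectrophotometry as changes in the compound absorption spectrum over time in 50 mM Tris-HCl pH 7.4, 0.5 mM EDTA, read after 60 min in 96-well microplate format. Compounds with low absorbance were not evaluated.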

As to `Cc1nc(CCl)cs1`, the Activity entry in series [1] is “Active”; in series [2], “Active”; in [3], 112%; in series [6], 124%; in series [8], 100%; in series [9], 48.4%. Also, the Activity in series [12] is 89.6%; in series [13], 96.8%; in [15], 90.9%. Besides, the Activity_index worked out at 0.8 in series [4]; 1 in series [5]; 1 in series [7]; 1 in series [10]; 0.9 in series [11]; 0.9 in [14].

On to `O=S(=O)(Cc1ccccc1)Nc1nccs1`, for which the Stability result in [16] is on record as “Stable”. In addition, the Activity result in series [2] was “Active”; in [3], 94%; in [6] it was 45.2%; in series [8], 93%; in [9] it was 0%; in [12], 0%. Further, the Activity was found to be 20% in [13] and 82.8% in series [15]. Besides, the Activity_index is reported as 10.2 in series [4]; 0.8 in series [5]; 1 in [7]; 22.2 in series [10]; 2 in series [11]; 1 in [14].

The values are drawn from ChEMBL document CHEMBL5104216, “Fragment-Sized Thiazoles in Fragment-Based Drug Discovery Campaigns: Friend or Foe?” (ACS Med Chem Lett, 2022).
